Experimental data taken from ChEMBL document CHEMBL1649083, “Discovery of novel inhibitors of the NorA multidrug transporter of Staphylococcus aureus” (2011).
≈ marks a conversion by molar mass, not a printed value.

Legend:
[1] = target: T1, Quinolone resistance protein NorA (Staphylococcus aureus) (UniProt P0A0J7); test: Inhibition of NorA in Staphylococcus aureus 1199B assessed as reduction in ethidium bromide efflux at 50 uM by fluorimetry after 5 mins
T1 sequence (whole entry): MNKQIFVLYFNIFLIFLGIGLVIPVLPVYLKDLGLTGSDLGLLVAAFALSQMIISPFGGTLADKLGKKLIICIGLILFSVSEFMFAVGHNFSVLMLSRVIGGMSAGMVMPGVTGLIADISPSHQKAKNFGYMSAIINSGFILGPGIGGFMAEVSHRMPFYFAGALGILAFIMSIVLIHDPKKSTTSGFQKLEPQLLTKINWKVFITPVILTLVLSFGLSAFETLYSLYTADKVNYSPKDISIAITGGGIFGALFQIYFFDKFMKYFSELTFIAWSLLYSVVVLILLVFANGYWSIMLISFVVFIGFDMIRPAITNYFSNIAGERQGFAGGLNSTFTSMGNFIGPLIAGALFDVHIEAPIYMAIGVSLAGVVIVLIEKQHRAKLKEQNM
Outline: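 S. aureus SA-1199B (NorA overexpressing via promoter up-mutation; GrlA A116E), EtBr-loaded cells. EtBr loss measured fluorometrically over a 5 min time course, in duplicate, as mean total efflux. Percent reduction calculated versus efflux without compound. Test compound at 50 μM; increasing concentrations were also run for dose-response profiles.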

[2] = target: T1, Quinolone resistance protein NorA (Staphylococcus aureus); test: Inhibition of NorA in Staphylococcus aureus K2378 assessed as reduction in ciprofloxacin MIC at 1.56 ug/ml by microdilution technique
Outline: (§1)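 Checkerboard combination: fresh scalar dilutions of test compound crossed with ciprofloxacin dilutions. Ciprofloxacin MIC determined by broth microdilution per CLSI guidelines, in duplicate. The result is the fold reduction in ciprofloxacin MIC relative to ciprofloxacin alone, read at the stated test-compound concentration. Reserpine served as reference inhibitor.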

Staphylococcus aureus [3] = test: Antibacterial activity against Staphylococcus aureus K2378 overexpressing NorA by microdilution technique; type: functional
Outline: (§2)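 Intrinsic MIC of each test compound, run alone, by broth microdilution per CLSI guidelines, in duplicate.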

Staphylococcus aureus [4] = test: Antibacterial activity against NorA deficient Staphylococcus aureus K1902 by microdilution technique; type: functional; outline: as §2
Staphylococcus aureus [5] = test: Potentiation of ciprofloxacin MIC against NorA deficient Staphylococcus aureus K1902 by microdilution technique; type: functional
Outline: (§3)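 MICs run in duplicate by broth microdilution following CLSI guidelines. Ciprofloxacin MICs were also determined with scalar dilutions of freshly prepared test compound solutions in checkerboard combination format. Strain panel: SA-K1902 (norA-), SA-K2378 (norA++), SA-1199 (norA wild-type), SA-1199B (norA++, GrlA A116E) and ATCC 25923 wild-type control.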

Staphylococcus aureus [6] = test: Antibacterial activity against Staphylococcus aureus 1199 expressing wild type NorA by microdilution technique
Staphylococcus aureus [7] = test: Potentiation of ciprofloxacin MIC against wild type Staphylococcus aureus ATCC 25923 by microdilution technique; type: functional; outline: as §3
Staphylococcus aureus [8] = test: Antibacterial activity against Staphylococcus aureus 1199B by microdilution technique; type: functional; outline: as §3
Staphylococcus aureus [9] = test: Antibacterial activity against wild type Staphylococcus aureus ATCC 25923 by microdilution technique; type: functional; outline: as §2
[10] = target: T1, Quinolone resistance protein NorA (Staphylococcus aureus); test: Inhibition of NorA in Staphylococcus aureus 1199B expressing GrlA A116E mutant assessed as reduction in ciprofloxacin MIC at 1.56 ug/ml by microdilution technique; outline: as §1
Staphylococcus aureus [11] = test: Antibacterial activity against Staphylococcus aureus 1199B overexpressing wild type NorA and GrlA A116E mutant by microdilution technique; type: functional; outline: as §2
[12] = target: T1, Quinolone resistance protein NorA (Staphylococcus aureus); test: Inhibition of NorA in Staphylococcus aureus 1199 assessed as reduction in ciprofloxacin MIC by microdilution technique; outline: as §1

CCOC(=O)C1SC(NC(=S)NC(=O)c2ccccc2)=NC1C (stereo not given)
inhibition [1]: 23.2%

CCOC(=O)c1cn(C2CC2)c2c(C)c(N3CCC4=C(C3)/C(=N/OC)CCS4)c(N)cc2c1=O
inhibition [1]: 54.4%

CCCOc1ccc(C2=CSc3ccccc3N2C)cc1
inhibition [1]: 0%

Cc1cc(C)cc(/N=C2\S/C(=C\c3ccc(C(=O)O)cc3)C(=O)N2c2cc(C)cc(C)c2)c1
inhibition [1]: 55%

CN1CC[C@H](c2ccc(F)cc2)[C@@H](COc2ccc3c(c2)OCO3)C1
inhibition [1]: 85%

COc1cccc(CNC(C)C(O)c2ccccc2)c1 (stereo not given)
inhibition [1]: 2.8%

CCOC(=O)c1cn(C2CC2)c2c(C)c(N3CCC4=C(C3)/C(=N/O)CCS4)c(N)cc2c1=O
inhibition [1]: 36.2%

COc1cc(/C=C2/SC(Nc3ccccc3F)=NC2=O)ccc1OCC(=O)O
inhibition [1]: 11.9%

O=C(CSc1nnc(CNc2ccc(F)cc2)o1)N1c2ccccc2Sc2ccccc21
inhibition [1]: 11.5%

Cc1c(NS(=O)(=O)c2ccc(F)cc2)c(=O)n(-c2ccccc2)n1C
inhibition [1]: 3.2%

COc1ccc(-c2cc(=O)c3ccccc3n2C)cc1
inhibition [1]: 0%

Cc1ccc(S(=O)(=O)Nc2ccc3c(c2)nc(C)n3Cc2ccccc2)cc1
inhibition [1]: 30.6%

CCCOc1ccc(-c2cc(=O)c3cc(OC)c(OC)cc3n2C)cc1
inhibition [1]: 0%

CCOC(=O)c1cn(C2CC2)c2cc(N3CCC4=C(C3)C(=O)CCS4)c(N)cc2c1=O
inhibition [1]: 35.7%

O=C(O)c1ccc(N2C(=O)C[C@@H](S/C(=N\c3ccccc3)Nc3ccccc3)C2=O)cc1
inhibition [1]: 0%

OCCN1CCN(CCCN2c3ccccc3Sc3ccc(C(F)(F)F)cc32)CC1
inhibition [1]: 75%

Cc1sc([C@@H]2C(C#N)=C(N)OC3=C2C(=O)CC(C)(C)C3)cc1COc1ccc(Br)cc1
inhibition [1]: 0%

CCC(C)N1C(=O)S/C(=C\c2ccc(-c3cc(C(=O)O)ccc3Cl)o2)C1=O (stereo not given)
inhibition [1]: 74.7%

CC[C@H]1CCc2nc(SCc3ccc(C(=O)O)cc3)c(C#N)c(C(F)(F)F)c2C1
fold change (FC) [2]: 16 | MIC (Staphylococcus aureus [3]): 6.25 mg/L (≈ 14.9 µM) | MIC (Staphylococcus aureus [4]): 6.25 mg/L (≈ 14.9 µM) | fold change (FC) (Staphylococcus aureus [5]): 2 | MIC (Staphylococcus aureus [6]): 12.5 mg/L (≈ 29.7 µM) | fold change (FC) (Staphylococcus aureus [7]): 2 | MIC (Staphylococcus aureus [8]): 15 µM (≈ 6.31 µg/mL) | MIC (Staphylococcus aureus [9]): 6.25 mg/L (≈ 14.9 µM) | fold change (FC) [10]: 2 | MIC (Staphylococcus aureus [11]): 6.25 mg/L (≈ 14.9 µM) | fold change (FC) [12]: 2 | inhibition [1]: 71.7%

Cn1c(-c2ccc(OCCN3CCOCC3)cc2)cc(=O)c2ccccc21
inhibition [1]: 0%

N#Cc1c(-c2ccc(F)cc2)cc(-c2ccccc2)nc1SCC(=O)N1CCC[C@@H]1C(=O)O
inhibition [1]: 36.3%

CCC(C)N1C(=O)S/C(=C\c2ccc(N3CCCC3)o2)C1=O (stereo not given)
inhibition [1]: 0%

CCOC(=O)c1cn(C2CC2)c2c(C)c(N3CCC4=C(C3)C(=O)CCS4)c(N)cc2c1=O
inhibition [1]: 36.8%

CCCOc1ccc(-c2cc(=O)c3ccccc3n2CCN(CC)CC)cc1
inhibition [1]: 57.3%

N#Cc1c(SCc2ccc(C(=O)O)cc2)nc2c(c1C(F)(F)F)CCCCC2
inhibition [1]: 67.1%

Cc1ccc(S(=O)(=O)Nc2ccc3[nH]c(-c4ccco4)nc3c2)cc1
inhibition [1]: 67.5%

COc1cc2c(=O)cc(-c3ccc(O)cc3)n(C)c2cc1OC
inhibition [1]: 0%

C=CCOc1c(I)cc(/C=C2\C(=O)N(c3ccc(C(=O)O)cc3)N=C2c2ccccc2)cc1OC
inhibition [1]: 3.8%

CCCOc1ccc(-c2cc(OCCN3CCCCC3)c3ccccc3n2)cc1
inhibition [1]: 88.5%
